In ChEMBL document CHEMBL1134964, “Heterocyclic benzazole derivatives with antimycobacterial in vitro activity” (2002) one finds CC50, MIC and Safety index data, which are given here for 6 compounds.

What all share (type): functional
The subject of assay [1] is HeLa. The assay is described as follows: The compound was tested for cytotoxicity against HeLa cells. To be noted: Homo sapiens.
Assay [2] deals with Mycobacterium kansasii. The assay is described as follows: In vitro inhibition of Mycobacterium Kansasi (My 6 509/96) growth after 21 days culture. The following applies: 504 h.
In assay [3] the test system is Mycobacterium kansasii. As to the kind of experiment: In vitro inhibition of Mycobacterium Kansasi (My 6 509/96) growth after 14 days culture. To be noted: 336 h.
The subject of assay [4] is Mycobacterium tuberculosis. As to the kind of experiment: In vitro minimum inhibitory concentration the compound for anti-mycobacterial activity was determined against Mycobacterium tuberculosis (My 331/88) by micromethod after 21 days of incubation. The following applies: 504 h. Put shortly:
(§1)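 Micromethod broth MIC. Compounds tested at 500, 250, 125, 32, 16, 8, 4 and 2, plus one intermediate level between 125 and 32. Plates incubated at 37 C and read at 7, 14 and 21 days. MIC is the lowest concentration at which growth of the mycobacteria was inhibited. MIC could not be set where solubility in the test medium was limited.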

Assay [5] concerns Mycobacterium avium. As to the kind of experiment: In vitro inhibition of Mycobacterium Avium growth after 14 days culture. The following applies: 336 h. Put shortly: as §1
The subject of assay [6] is Mycobacterium kansasii. The assay is described as follows: In vitro inhibition of Mycobacterium Kansasi (My 235/80) growth after 7 days culture. To be noted: 168 h.
Assay [7] deals with Mycobacterium kansasii. The assay is described as follows: In vitro minimum inhibitory concentration of the compound for anti-mycobacterial activity was determined against Mycobacterium kansasii (My 6 509/96) by micromethod after 7 days of incubation. To be noted: 168 h.
For assay [8], the system named is Mycobacterium avium. As to the kind of experiment: In vitro inhibition of Mycobacterium Avium (My 330/88) growth after 21 days culture. To be noted: 504 h. Put shortly: as §1
The test system of assay [9] is Mycobacterium kansasii. As to the kind of experiment: In vitro inhibition of Mycobacterium Kansasi (My 235/80) growth after 21 days culture. To be noted: 504 h.
Assay [10] has as its system Mycobacterium kansasii. The assay is described as follows: In vitro inhibition of Mycobacterium Kansasi (My 235/80) growth after 14 days culture. To be noted: 336 h.
Assay [11] is described as follows: Ratio of cytotoxicity to minimum inhibitory concentration of Mycobacterium tuberculosis My 331/88 was evaluated.
Assay [12] concerns Mycobacterium kansasii. The assay is described as follows: In vitro minimum inhibitory concentration the compound for anti-mycobacterial activity was determined against Mycobacterium kansasii (My 235/80) by micromethod after 21 days of incubation. To be noted: 504 h.
Assay [13] concerns Mycobacterium tuberculosis. As to the kind of experiment: In vitro inhibition of Mycobacterium Tuberculosis (My 331/88) growth after 14 days culture. The following applies: 336 h. Put shortly:
as §1

The subject of assay [14] is Mycobacterium kansasii. As to the kind of experiment: In vitro minimum inhibitory concentration the compound for anti-mycobacterial activity was determined against Mycobacterium kansasii (My 235/80) by micromethod after 14 days of incubation. To be noted: 336 h.
The test system of assay [15] is Mycobacterium kansasii. The assay is described as follows: In vitro minimum inhibitory concentration the compound for anti-mycobacterial activity was determined against Mycobacterium kansasii (My 6 509/96) by micromethod after 7 days of incubation. To be noted: 168 h.
Assay [16] concerns Mycobacterium tuberculosis. The assay is described as follows: In vitro inhibition of Mycobacterium Tuberculosis (My 331/88) growth after 21 days culture. The following applies: 504 h. Put shortly:
as §1

Assay [17] relates to Mycobacterium kansasii. As to the kind of experiment: In vitro minimum inhibitory concentration the compound for anti-mycobacterial activity was determined against Mycobacterium kansasii (My 6 509/96) by micromethod after 14 days of incubation. To be noted: 336 h.
Assay [18] deals with Mycobacterium avium. The assay is described as follows: In vitro minimum inhibitory concentration the compound for anti-mycobacterial activity was determined against Mycobacterium avium (My 330/88) by micromethod after 21 days of incubation. The following applies: 504 h. Put shortly: as §1
Assay [19] deals with Mycobacterium avium. The assay is described as follows: In vitro minimum inhibitory concentration the compound for anti-mycobacterial activity was determined against Mycobacterium avium (My 330/88) by micromethod after 14 days of incubation. To be noted: 336 h. The essentials: as §1
For assay [20], the system named is Mycobacterium kansasii. The assay is described as follows: In vitro minimum inhibitory concentration the compound for anti-mycobacterial activity was determined against Mycobacterium kansasii (My 6 509/96) by micromethod after 21 days of incubation. To be noted: 504 h.

SMILES strings stand for the structures. In brackets after ≈: the same amount, converted by molar mass. Where only a bound is given, the exact number is not on record here.

For `NC(=S)c1cccc(CSc2nc3ccccc3s2)c1`, in assay [1], the CC50 was determined as 36.7 µM. Further, the minimum inhibitory concentration (MIC) in assay [2] came out at 16 µM (≈ 5.06 µg/mL); in assay [3], 16 µM (≈ 5.06 µg/mL); in assay [4], 16 µM (≈ 5.06 µg/mL); in assay [5], 32 µM (≈ 10.1 µg/mL); in assay [6] it was 8 µM (≈ 2.53 µg/mL); in [7] it was 8 µM (≈ 2.53 µg/mL). Also, the MIC stood at 62 µM (≈ 19.6 µg/mL) in assay [8], 16 µM (≈ 5.06 µg/mL) in assay [9] and 16 µM (≈ 5.06 µg/mL) in assay [10]. The Safety index in assay [11] was found to be 4.6.

On to `O=[N+]([O-])c1ccc(CSc2nc3ccccc3o2)c([N+](=O)[O-])c1`, for which, in assay [1], the 50% cytotoxic concentration (CC50) was 136 µM. For the same compound, the MIC in assay [2] is 8 µM (≈ 2.65 µg/mL); in assay [3] it was 8 µM (≈ 2.65 µg/mL); in assay [5], greater than 16 µM; in assay [12], 4 µM (≈ 1.33 µg/mL); in assay [6], 4 µM (≈ 1.33 µg/mL); in assay [8] it was greater than 32 µM. Besides, the MIC in [13] came to 8 µM (≈ 2.65 µg/mL); in [14], 4 µM (≈ 1.33 µg/mL); in assay [15] it was 4 µM (≈ 1.33 µg/mL); in assay [16], 8 µM (≈ 2.65 µg/mL). In addition, in assay [11], the Safety index was found to be 17.

`NC(=S)c1cccc(CSc2nc3ccccc3o2)c1` showed a 50% cytotoxic concentration (CC50) in assay [1] of 71.9 µM. The MIC came out at 32 µM (≈ 9.61 µg/mL) in assay [17]; 32 µM (≈ 9.61 µg/mL) in assay [12]; 8 µM (≈ 2.4 µg/mL) in [6]; 62 µM (≈ 18.6 µg/mL) in assay [18]; 8 µM (≈ 2.4 µg/mL) in assay [13]; 32 µM (≈ 9.61 µg/mL) in assay [14]. In addition, the MIC in assay [19] worked out at 62 µM (≈ 18.6 µg/mL); in assay [15], 8 µM (≈ 2.4 µg/mL); in assay [20] it was 32 µM (≈ 9.61 µg/mL); in [16] it was 16 µM (≈ 4.81 µg/mL). Besides, the Safety index in assay [11] is 9.

Regarding `c1ccc(CSc2nc3ccccc3s2)cc1`, the MIC in [17] is 125 µM (≈ 32.2 µg/mL); in assay [12] it was greater than 500 µM; in [6] it was 62 µM (≈ 16 µg/mL); in [18], 62 µM (≈ 16 µg/mL); in assay [13], 250 µM (≈ 64.3 µg/mL); in assay [14] it was 500 µM (≈ 129 µg/mL). In addition, the MIC turned out to be 32 µM (≈ 8.24 µg/mL) in [19], 62 µM (≈ 16 µg/mL) in assay [15], 250 µM (≈ 64.3 µg/mL) in assay [20] and 500 µM (≈ 129 µg/mL) in assay [16].

Consider `O=[N+]([O-])c1ccccc1CSc1nc2ccccc2s1`, for which the MIC in [2] was 125 µM (≈ 37.8 µg/mL); in assay [3], 32 µM (≈ 9.68 µg/mL); in assay [5], 125 µM (≈ 37.8 µg/mL); in [12], 500 µM (≈ 151 µg/mL); in [6], 62 µM (≈ 18.7 µg/mL); in [8], greater than 250 µM. The MIC in assay [13] stood at 125 µM (≈ 37.8 µg/mL); in assay [15], 32 µM (≈ 9.68 µg/mL); in assay [16], 500 µM (≈ 151 µg/mL); in assay [10], 125 µM (≈ 37.8 µg/mL).

For `Sc1nc2ccccc2s1` [2-MERCAPTOBENZOTHIAZOLE], the MIC in assay [17] is greater than 62 µM; in assay [12], greater than 125 µM; in assay [6] it was 62 µM (≈ 10.4 µg/mL); in assay [18], greater than 62 µM; in assay [13], 62 µM (≈ 10.4 µg/mL); in assay [14] it was 125 µM (≈ 20.9 µg/mL). The MIC in [19] was greater than 62 µM; in assay [15] it was 62 µM (≈ 10.4 µg/mL); in assay [20] it was greater than 62 µM; in assay [16] it was 62 µM (≈ 10.4 µg/mL).
